From ChEMBL document CHEMBL3758165, “In vitro interactions between anidulafungin and nonsteroidal anti-inflammatory drugs on biofilms of Candida spp” (2016)

Key:
Assay type in all cases: functional
[1] = tested on: Candida albicans; experiment: Potentiation of anidulafungin-induced antibiofilm activity against Candida albicans ATCC 10231 at 0.1 uM to 100 mM after 48 hrs by XTT reduction assay relative to control; parameters: scale not given: the % may be the effect or the level left
Method in brief: (§1)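 Biofilms grown on sterilized PVC disks: 1·10^6 cfu/ml Candida cells adhered for 1.5 h at 37 °C with shaking, washed with PBS, then matured 48 h at 37 °C in RPMI 1640 (MOPS, pH 7). Preformed biofilms were washed and exposed to drug, alone or in two-dimensional checkerboard combination, in RPMI 1640 for 24 h at 37 °C on a rocker.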

[2] = tested on: Candida albicans; experiment: Antibiofilm activity against Candida albicans ATCC 10231 by two dimensional checkerboard dilution method; method in brief: as §1
[3] = tested on: Candida albicans; experiment: Antibiofilm activity against Candida albicans ATCC 10231 by two dimensional checkerboard dilution method in presence of anidulafungin; method in brief: as §1
[4] = tested on: Candida albicans; experiment: Antibiofilm activity against Candida albicans ATCC 90028 by two dimensional checkerboard dilution method; method in brief: as §1
[5] = tested on: Candida albicans; experiment: Antibiofilm activity against Candida albicans ATCC 90028 by two dimensional checkerboard dilution method in presence of anidulafungin; method in brief: as §1
[6] = tested on: Candida albicans; experiment: Antibiofilm activity against Candida albicans ATCC 24433 by two dimensional checkerboard dilution method in presence of anidulafungin; method in brief: as §1
[7] = tested on: Candida albicans; experiment: Antibiofilm activity against Candida albicans 17a18 by two dimensional checkerboard dilution method; method in brief: as §1
[8] = tested on: Candida albicans; experiment: Antibiofilm activity against Candida albicans 17a18 by two dimensional checkerboard dilution method in presence of anidulafungin; method in brief: as §1
[9] = tested on: Nakaseomyces glabratus; experiment: Antibiofilm activity against Candida glabrata ATCC 15126 by two dimensional checkerboard dilution method; method in brief: as §1
[10] = tested on: Nakaseomyces glabratus; experiment: Antibiofilm activity against Candida glabrata 18a10 by two dimensional checkerboard dilution method; method in brief: as §1
[11] = tested on: Nakaseomyces glabratus; experiment: Antibiofilm activity against Candida glabrata 18a10 by two dimensional checkerboard dilution method in presence of anidulafungin; method in brief: as §1
[12] = tested on: Meyerozyma guilliermondii; experiment: Antibiofilm activity against Candida guilliermondii ATCC 6260 by two dimensional checkerboard dilution method; method in brief: as §1
[13] = tested on: Meyerozyma guilliermondii; experiment: Antibiofilm activity against Candida guilliermondii ATCC 6260 by two dimensional checkerboard dilution method in presence of anidulafungin; method in brief: as §1
[14] = tested on: Meyerozyma guilliermondii; experiment: Antibiofilm activity against Candida guilliermondii a83 by two dimensional checkerboard dilution method; method in brief: as §1
[15] = tested on: Meyerozyma guilliermondii; experiment: Antibiofilm activity against Candida guilliermondii a83 by two dimensional checkerboard dilution method in presence of anidulafungin; method in brief: as §1
[16] = tested on: Meyerozyma guilliermondii; experiment: Antibiofilm activity against Candida guilliermondii a410 by two dimensional checkerboard dilution method; method in brief: as §1
[17] = tested on: Meyerozyma guilliermondii; experiment: Antibiofilm activity against Candida guilliermondii a410 by two dimensional checkerboard dilution method in presence of anidulafungin; method in brief: as §1
[18] = tested on: Candida albicans; experiment: Potentiation of anidulafungin-induced antibiofilm activity against Candida albicans ATCC 10231 assessed as anidulafungin-fractional inhibitory concentration index by two dimensional checkerboard dilution method
Method in brief: (§2)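 Biofilms grown on PVC disks: 1·10^6 cfu/ml in RPMI 1640 (MOPS, pH 7), 1.5 h adhesion at 37 °C with shaking, PBS wash, 48 h maturation at 37 °C. Preformed biofilms exposed 24 h at 37 °C to anidulafungin/NSAID checkerboard combinations in RPMI. XTT-menadione reduction read at 490 nm. SMIC = 50% metabolic reduction versus drug-free control. Triplicate runs on different days; FIC index calculated.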

[19] = tested on: Candida albicans; experiment: Antibiofilm activity against Candida albicans ATCC 90028 assessed as fractional inhibitory concentration by two dimensional checkerboard dilution method in presence of anidulafungin; method in brief: as §2
[20] = tested on: Candida albicans; experiment: Potentiation of anidulafungin-induced antibiofilm activity against Candida albicans ATCC 90028 assessed as anidulafungin-fractional inhibitory concentration index by two dimensional checkerboard dilution method; method in brief: as §2
[21] = tested on: Candida albicans; experiment: Antibiofilm activity against Candida albicans ATCC 24433 assessed as fractional inhibitory concentration by two dimensional checkerboard dilution method in presence of anidulafungin; method in brief: as §2
[22] = tested on: Candida albicans; experiment: Potentiation of anidulafungin-induced antibiofilm activity against Candida albicans ATCC 24433 assessed as anidulafungin-fractional inhibitory concentration index by two dimensional checkerboard dilution method; method in brief: as §2
[23] = tested on: Candida albicans; experiment: Antibiofilm activity against Candida albicans 17a18 assessed as fractional inhibitory concentration by two dimensional checkerboard dilution method in presence of anidulafungin; method in brief: as §2
[24] = tested on: Candida albicans; experiment: Potentiation of anidulafungin-induced antibiofilm activity against Candida albicans 17a18 assessed as anidulafungin-fractional inhibitory concentration index by two dimensional checkerboard dilution method; method in brief: as §2
[25] = tested on: Nakaseomyces glabratus; experiment: Antibiofilm activity against Candida glabrata ATCC 15126 assessed as fractional inhibitory concentration by two dimensional checkerboard dilution method in presence of anidulafungin; method in brief: as §2
[26] = tested on: Nakaseomyces glabratus; experiment: Potentiation of anidulafungin-induced antibiofilm activity against Candida glabrata ATCC 15126 assessed as anidulafungin-fractional inhibitory concentration index by two dimensional checkerboard dilution method; method in brief: as §2
[27] = tested on: Nakaseomyces glabratus; experiment: Antibiofilm activity against Candida glabrata 18a10 assessed as fractional inhibitory concentration by two dimensional checkerboard dilution method in presence of anidulafungin; method in brief: as §2
[28] = tested on: Nakaseomyces glabratus; experiment: Potentiation of anidulafungin-induced antibiofilm activity against Candida glabrata 18a10 assessed as anidulafungin-fractional inhibitory concentration index by two dimensional checkerboard dilution method; method in brief: as §2
[29] = tested on: Meyerozyma guilliermondii; experiment: Antibiofilm activity against Candida guilliermondii ATCC 6260 assessed as fractional inhibitory concentration by two dimensional checkerboard dilution method in presence of anidulafungin; method in brief: as §2
[30] = tested on: Meyerozyma guilliermondii; experiment: Antibiofilm activity against Candida guilliermondii a83 assessed as fractional inhibitory concentration by two dimensional checkerboard dilution method in presence of anidulafungin; method in brief: as §2
[31] = tested on: Meyerozyma guilliermondii; experiment: Antibiofilm activity against Candida guilliermondii a410 assessed as fractional inhibitory concentration by two dimensional checkerboard dilution method in presence of anidulafungin; method in brief: as §2
[32] = tested on: Meyerozyma guilliermondii; experiment: Potentiation of anidulafungin-induced antibiofilm activity against Candida guilliermondii a410 assessed as anidulafungin-fractional inhibitory concentration index by two dimensional checkerboard dilution method; method in brief: as §2
[33] = tested on: Nakaseomyces glabratus; experiment: Antibiofilm activity against Candida glabrata 18a10 at 0.1 uM to 100 mM after 48 hrs by XTT reduction assay relative to control; parameters: scale not given: the % may be the effect or the level left; method in brief: as §1
[34] = tested on: Nakaseomyces glabratus; experiment: Antibiofilm activity against Candida glabrata ATCC 15126 at 0.1 uM to 100 mM after 48 hrs by XTT reduction assay relative to control; parameters: scale not given: the % may be the effect or the level left; method in brief: as §1
[35] = tested on: Candida albicans; experiment: Antibiofilm activity against Candida albicans 17a18 at 0.1 uM to 100 mM after 48 hrs by XTT reduction assay relative to control; parameters: scale not given: the % may be the effect or the level left; method in brief: as §1
[36] = tested on: Meyerozyma guilliermondii; experiment: Potentiation of anidulafungin-induced antibiofilm activity against Candida guilliermondii a410 at 0.1 uM to 100 mM after 48 hrs by XTT reduction assay relative to control; parameters: scale not given: the % may be the effect or the level left; method in brief: as §1
[37] = tested on: Nakaseomyces glabratus; experiment: Potentiation of anidulafungin-induced antibiofilm activity against Candida glabrata ATCC 15126 at 0.1 uM to 100 mM after 48 hrs by XTT reduction assay relative to control; parameters: scale not given: the % may be the effect or the level left; method in brief: as §1
[38] = tested on: Candida albicans; experiment: Potentiation of anidulafungin-induced antibiofilm activity against Candida albicans 17a18 at 0.1 uM to 100 mM after 48 hrs by XTT reduction assay relative to control; parameters: scale not given: the % may be the effect or the level left; method in brief: as §1
[39] = tested on: Candida albicans; experiment: Potentiation of anidulafungin-induced antibiofilm activity against Candida albicans ATCC 24433 at 0.1 uM to 100 mM after 48 hrs by XTT reduction assay relative to control; parameters: scale not given: the % may be the effect or the level left; method in brief: as §1
[40] = tested on: Candida albicans; experiment: Potentiation of anidulafungin-induced antibiofilm activity against Candida albicans ATCC 90028 at 0.1 uM to 100 mM after 48 hrs by XTT reduction assay relative to control; parameters: scale not given: the % may be the effect or the level left; method in brief: as §1

Row | Structure (SMILES) | Activity [1] [%] | MIC [2] | MIC [3] [µM] | MIC [4] | MIC [5] [µM] | MIC [6] [µM] | MIC [7] | MIC [8] [µM] | MIC [9] | MIC [10] | MIC [11] [µM] | MIC [12] | MIC [13] [µM] | MIC [14] | MIC [15] [µM] | MIC [16] | MIC [17] [µM] | fractional inhibitory concentration index (FICI) [18] | Ratio [19] | fractional inhibitory concentration index (FICI) [20] | further results
1 | CC(=O)Oc1ccccc1C(=O)O [ASPIRIN] | 82.81 | 200 µM | 10 | 1000 µM | 10 | 100 | 200 µM | 10 | 200 µM | 200 µM | 10 | 1000 µM | 100 | 200 µM | 10 | 1000 µM | 100 | 0.1 | 0.05 | 0.1 | Ratio [21]: 0.1; fractional inhibitory concentration index (FICI) [22]: 0.15; Ratio [23]: 0.05; fractional inhibitory concentration index (FICI) [24]: 0.1; Ratio [25]: 0.05; fractional inhibitory concentration index (FICI) [26]: 0.1; Ratio [27]: 0.05; fractional inhibitory concentration index (FICI) [28]: 0.1; Ratio [29]: 0.1; Ratio [30]: 0.05; Ratio [31]: 0.1; fractional inhibitory concentration index (FICI) [32]: 0.15; Activity [33]: 32.32%; Activity [34]: 29.02%; Activity [35]: 46.55%; Activity [36]: 41.54%; Activity [37]: 49.78%; Activity [38]: 51.74%; Activity [39]: 56.14%; Activity [40]: 57.84%
2 | O=C([O-])Cc1ccccc1Nc1c(Cl)cccc1Cl.[Na+] [DICLOFENAC SODIUM] | 66.15 | 100000 µM | 5000 | 100000 µM | 5000 | 5000 | 100000 µM | 5000 | 100000 µM | 100000 µM | 20000 | 100000 µM | 40000 | 100000 µM | 20000 | 100000 µM | 40000 | 0.1 | 0.05 | 0.1 | Ratio [21]: 0.05; fractional inhibitory concentration index (FICI) [22]: 0.1; Ratio [23]: 0.05; fractional inhibitory concentration index (FICI) [24]: 0.1; Ratio [25]: 0.2; fractional inhibitory concentration index (FICI) [26]: 0.3; Ratio [27]: 0.2; fractional inhibitory concentration index (FICI) [28]: 0.3; Ratio [29]: 0.4; Ratio [30]: 0.2; Ratio [31]: 0.4; fractional inhibitory concentration index (FICI) [32]: 0.45; Activity [33]: 44.54%; Activity [34]: 54.44%; Activity [35]: 55.33%; Activity [36]: 54.28%; Activity [37]: 65.96%; Activity [38]: 64.25%; Activity [39]: 65.24%; Activity [40]: 71.04%
3 | CC(C)Cc1ccc(C(C)C(=O)O)cc1 (stereo not drawn) [IBUPROFEN] | 59.51 | 1000 µM | 50 | 1000 µM | 1000 | 1000 | 1000 µM | 50 | 200 µM | 200 µM | 40 | 200 µM | 20 | 200 µM | 40 | 200 µM | 20 | 0.25 | 0.1 | 0.3 | Ratio [21]: 0.1; fractional inhibitory concentration index (FICI) [22]: 0.3; Ratio [23]: 0.05; fractional inhibitory concentration index (FICI) [24]: 0.25; Ratio [25]: 0.2; fractional inhibitory concentration index (FICI) [26]: 0.25; Ratio [27]: 0.2; fractional inhibitory concentration index (FICI) [28]: 0.25; Ratio [29]: 0.1; Ratio [30]: 0.2; Ratio [31]: 0.1; fractional inhibitory concentration index (FICI) [32]: 0.3; Activity [33]: 53.44%; Activity [34]: 57.23%; Activity [35]: 24.51%; Activity [36]: 51.31%; Activity [37]: 57.46%; Activity [38]: 64.22%; Activity [39]: 60.14%; Activity [40]: 61.43%
4 | CCCCCOc1ccc(-c2ccc(-c3ccc(C(=O)N[C@@H]4C[C@@H](O)[C@@H](O)NC(=O)[C@@H]5[C@@H](O)[C@@H](C)CN5C(=O)[C@H]([C@@H](C)O)NC(=O)[C@H]([C@H](O)[C@@H](O)c5ccc(O)cc5)NC(=O)[C@@H]5C[C@@H](O)CN5C(=O)[C@H]([C@H](C)O)NC4=O)cc3)cc2)cc1 |  | 2 µg/mL |  | 2 µg/mL |  |  | 2 µg/mL |  | 2 µg/mL | 2 µg/mL |  | 2 µg/mL |  | 2 µg/mL |  | 2 µg/mL |  |  |  |  | 
